Here are results for 14 molecules from PubChem BioAssay.

The nature of experiment [1]: reducers of endogenous Her2 protein level, primary screen, SKBR3 breast tumor cells, AlphaScreen, ATP viability (AID 461;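 active means Her2 level under about 52% in both replicate screens, with viability over 70% of control, limit read from the data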;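 on Her2 level: lower value means less Her2 protein in the cells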;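 on viability: percent of carrier control wells set as 100% viability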). To be noted: 18-24 h, measured here: SKBR3 viability, ATP luminescence, at 10 µM. A general note: Bead proximity is the source of the signal in Alpha formats.
Experiment [2] addresses Receptor tyrosine-protein kinase erbB-2 (Homo sapiens) (UniProt P04626). The experiment is described as above. To be noted: 18-24 h, at 10 µM, stronger effect = lower value.
Experiment [3] can be described thus: SK-BR-3 cell growth inhibitors, pilot screen, 24 h, human (AID 572).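 Further: compound exposure lasted between 18 and 24 h rather than exactly 24 h; 100% = carrier-treated control wells.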 To be noted: SK-BR-3 viability, CellTiter-Glo luminescence, at 10 µM, stronger effect = lower value.
Experiment [4] in a line: HUVEC growth inhibition – cell-based, human, primary screen (AID 575;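 active means viability at or below 30% in both replicate assays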;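 further: 100% = median of untreated cell wells with 0.1% DMSO on each plate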). To be noted: HUVEC proliferation, CellTiter-Glo luminescence, 72 h; at 10 µM; stronger effect = lower value. The essentials:
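Timing: 72 h treatment at 37 °C; material: HUVEC primary cells; technique: CellTiter-Glo luminescence measuring cellular ATP; controls: vehicle and MePR control wells; measure: percent of median DMSO-control luminescence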

The nature of experiment [5]: growth inhibitors of H69AR lung tumor, primary screen, human, duplicate replicates (AID 580;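 active means viability at or under a set limit in both replicates, limit being median viability minus 3 SD, cut at about 48% in these data, passing the limit was not always enough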;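 further: 100% = mean luminescence of untreated wells and 0% = no signal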). The following applies: H69AR lung tumor cells viability, ATP luminescence, 72 h; at 10 µM; stronger effect = lower value.
A short description of experiment [6]: reversal of MRP1-mediated doxorubicin resistance, pilot screen, H69AR cells, doxorubicin co-treatment (AID 601;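 active means viability loss from added drug above about 55%, and viability with drug at most 40%, in both replicates, limit read from the data, passing the limit was not always enough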). To be noted: CellTiter-Glo, 72 h, at 10 µM; for differential viability (reversal): stronger effect = higher value. For orientation: Cellular ATP, detected with luciferase, serves as a proxy for viable cell number.
Experiment [7] is described as follows: 384-well plate pilot, post-Golgi transport modulator project, inhibition of yeast transport mutant growth (AID 636; in the data active means inhibition above about 31%). To be noted: absorbance 615 nm, about 18 h, stronger effect = higher value.
Experiment [8] in a line: growth suppression of yeast trafficking mutant, preliminary HTS, modulators of trafficking downstream of Golgi apparatus project, 1536-format plate, OD 615 nm (AID 637; in the data active means inhibition above about 30%). To be noted: yeast transport mutant growth, absorbance 615 nm, 18 h; stronger effect = higher value.
The mark [9] stands for this setting: H69AR cells + 2 uM doxorubicin, measured here: viability with 2 uM doxorubicin, stronger effect = lower value.
Setting [10] is: H69AR cells, compound alone cytotoxicity.

The structures appear in SMILES notation. The source made the active and inactive calls.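 How the source made its calls, unless noted: active means viability at or below 10% of carrier control in both of two separate runs; inconclusive means viability at or below 10% in only one of the two runs; inactive means the rest.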

As a reminder, the viability is a read-out of living cells in per cent, often relative to untreated cells. What is called inhibition is the relative decrease from the control value, in per cent.

Receptor tyrosine-protein kinase erbB-2 (Homo sapiens), sequence (P04626 whole entry, looked up): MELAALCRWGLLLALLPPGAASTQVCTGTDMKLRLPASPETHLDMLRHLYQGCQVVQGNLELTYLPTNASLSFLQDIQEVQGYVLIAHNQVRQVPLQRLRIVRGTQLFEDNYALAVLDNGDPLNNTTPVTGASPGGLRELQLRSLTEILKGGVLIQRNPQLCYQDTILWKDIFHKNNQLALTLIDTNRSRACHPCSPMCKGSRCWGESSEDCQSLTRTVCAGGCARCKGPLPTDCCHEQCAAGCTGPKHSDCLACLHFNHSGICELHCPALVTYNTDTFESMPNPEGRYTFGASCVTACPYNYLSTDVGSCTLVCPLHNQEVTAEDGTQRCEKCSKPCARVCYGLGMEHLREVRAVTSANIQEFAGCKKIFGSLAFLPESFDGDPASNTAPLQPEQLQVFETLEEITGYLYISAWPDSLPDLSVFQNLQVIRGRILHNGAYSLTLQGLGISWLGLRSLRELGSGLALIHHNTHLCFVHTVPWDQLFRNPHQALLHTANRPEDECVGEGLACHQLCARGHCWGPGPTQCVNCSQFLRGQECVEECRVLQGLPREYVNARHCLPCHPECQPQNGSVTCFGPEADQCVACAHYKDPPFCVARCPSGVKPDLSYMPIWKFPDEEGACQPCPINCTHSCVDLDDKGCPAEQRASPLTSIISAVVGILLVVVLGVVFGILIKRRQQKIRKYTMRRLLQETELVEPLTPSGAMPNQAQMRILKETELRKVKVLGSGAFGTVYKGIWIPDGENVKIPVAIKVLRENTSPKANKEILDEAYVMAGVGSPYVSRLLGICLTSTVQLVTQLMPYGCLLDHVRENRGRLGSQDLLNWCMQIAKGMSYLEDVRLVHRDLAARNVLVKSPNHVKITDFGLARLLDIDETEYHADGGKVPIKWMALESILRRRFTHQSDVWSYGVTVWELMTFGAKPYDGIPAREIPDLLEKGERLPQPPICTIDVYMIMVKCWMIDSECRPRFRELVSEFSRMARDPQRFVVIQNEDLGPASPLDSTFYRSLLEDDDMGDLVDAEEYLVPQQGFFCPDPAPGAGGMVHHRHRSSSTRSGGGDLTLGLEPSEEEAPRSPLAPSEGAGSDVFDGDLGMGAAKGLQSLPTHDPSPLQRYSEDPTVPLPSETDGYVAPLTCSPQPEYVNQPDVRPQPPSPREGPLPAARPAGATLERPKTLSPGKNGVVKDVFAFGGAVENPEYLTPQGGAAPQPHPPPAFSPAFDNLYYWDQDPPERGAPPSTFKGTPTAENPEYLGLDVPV

Consider `OCc1cn(-c2ccccc2)nc1-c1ccc2c(c1)OCCO2`, for which the viability in experiment [1] is 93%; in experiment [3] it was 93% (inactive); in experiment [4], 70.5% (inactive); in experiment [5] it was 83.9% (inactive); in experiment [6] (setting [9]), 88.3%; in experiment [6] (setting [10]), 83.9%. Moreover, in experiment [2], the Her2 level was 102% (inactive). Moreover, the differential viability (reversal) in experiment [6] (H69AR cells + 2 uM doxorubicin) is -4.38% (inactive). The inhibition was -7.95% (inactive) in experiment [7] and -4.44% (inactive) in experiment [8].
In the case of `O=C(CSc1nnc(CNC(=O)c2c(F)cccc2Cl)o1)c1ccccc1`, the viability in experiment [1] was 94.5%; in experiment [3], 94.5% (inactive); in experiment [4], 112% (inactive); in experiment [5], 92.1% (inactive); in experiment [6] (setting [9]), 93.7%; in experiment [6] (setting [10]), 92.1%. In addition, the Her2 level in experiment [2] was 107% (inactive). Also, the differential viability (reversal) in experiment [6] (H69AR cells + 2 uM doxorubicin) was -1.57% (inactive). In addition, the inhibition in experiment [7] was 0.38% (inactive); in experiment [8] it was -0.67% (inactive).
As for `CCC(=O)c1ccc(OCCN2CCOCC2)cc1`, the viability in experiment [1] is 99.5%; in experiment [3], 99.5% (inactive); in experiment [4] it was 111% (inactive); in experiment [5] it was 109% (inactive); in experiment [6] (setting [9]) it was 92.1%; in experiment [6] (setting [10]), 109%. Moreover, the Her2 level in experiment [2] is 91.5% (inactive). Moreover, the differential viability (reversal) in experiment [6] (H69AR cells + 2 uM doxorubicin) is 17% (inactive). Besides, the inhibition was -5% (inactive) in experiment [7] and -3.87% (inactive) in experiment [8].
With `CCOC(=O)N1CCN(c2cc3nccnc3cc2F)CC1`, the viability in experiment [1] was 114%; in experiment [3], 114% (inactive); in experiment [4], 84.5% (inactive); in experiment [5] it was 99.3% (inactive); in experiment [6] (setting [9]) it was 93.7%; in experiment [6] (setting [10]), 99.3%. The Her2 level in experiment [2] is 92% (inactive). For the same molecule, the differential viability (reversal) in experiment [6] (H69AR cells + 2 uM doxorubicin) is 5.61% (inactive). Moreover, the figures for the inhibition in experiment [7] and in experiment [8] were -7.03% (inactive) and -4.17% (inactive), respectively.
Turning to `CCOc1ccccc1C(=O)NC(C)c1ccc2c(c1)OCO2` (stereo not given), the viability was 104% in experiment [1]; 104% (inactive) in experiment [3]; 67.6% (inactive) in experiment [4]; 23.5% (active) in experiment [5]; 80% in experiment [6] (setting [9]); 23.5% in experiment [6] (setting [10]). Moreover, the Her2 level in experiment [2] is 99% (inactive). Moreover, in experiment [6] (H69AR cells + 2 uM doxorubicin), the differential viability (reversal) is -56.4% (inactive). Moreover, the inhibition in experiment [7] was -6.89% (inactive); in experiment [8], -4.26% (inactive).
As to `COc1cccc(C(c2nnnn2CCc2ccccc2)N2CCN(c3ccccc3)CC2)c1OC` (stereo not given), the viability was 91% in experiment [1]; 91% (inactive) in experiment [3]; 109% (inactive) in experiment [4]; 83.1% (inactive) in experiment [5]; 91% in experiment [6] (setting [9]); 83.1% in experiment [6] (setting [10]). For the same molecule, in experiment [2], the Her2 level is 88% (inactive). Moreover, in experiment [6] (H69AR cells + 2 uM doxorubicin), the differential viability (reversal) is -7.96% (inactive). In addition, the inhibition in experiment [7] was 13.1% (inactive); in experiment [8], -1.13% (inactive).
With `O=C(Cn1nnc(-c2ccccc2)n1)Nc1ccccc1N1CCOCC1`, the viability was 99.5% in experiment [1]; 99.5% (inactive) in experiment [3]; 110% (inactive) in experiment [4]; 93.3% (inactive) in experiment [5]; 92.5% in experiment [6] (setting [9]); 93.3% in experiment [6] (setting [10]). The Her2 level in experiment [2] was 98% (inactive). The differential viability (reversal) in experiment [6] (H69AR cells + 2 uM doxorubicin) was 0.8% (inactive). Besides, the inhibition in experiment [7] was -7.2% (inactive); in experiment [8], 0.66% (inactive).
For the molecule `CC(C(=O)Nc1ccccc1-c1ccccc1)N1CCOCC1` (stereo not given), the viability in experiment [1] was 108%; in experiment [3], 108% (inactive); in experiment [4], 104% (inactive); in experiment [5], 96.1% (inactive); in experiment [6] (setting [9]), 97.1%; in experiment [6] (setting [10]) it was 96.1%. The Her2 level in experiment [2] was 97.5% (inactive). Further, the differential viability (reversal) in experiment [6] (H69AR cells + 2 uM doxorubicin) is -1.07% (inactive). Further, the inhibition in experiment [7] was -10.6% (inactive); in experiment [8], -4.13% (inactive).
With `CC(=O)Nc1sc2c(c1CN1CCN(c3ccccn3)CC1)CCCC2`, the viability in experiment [1] was 66%; in experiment [3], 66% (inactive); in experiment [4] it was 96% (inactive); in experiment [5] it was 95.4% (inactive); in experiment [6] (setting [9]) it was 83.3%; in experiment [6] (setting [10]), 95.4%. Moreover, in experiment [2], the Her2 level is 85.5% (inactive). Besides, the differential viability (reversal) in experiment [6] (H69AR cells + 2 uM doxorubicin) is 12% (inactive). In addition, the values for the inhibition in experiment [7] and in experiment [8] were -2.53% (inactive) and -10.5% (inactive), respectively.
Turning to `O=C(COC(=O)c1cc(-c2ccco2)nc2ccccc12)NCc1ccc2c(c1)OCO2`, the viability in experiment [1] was 97%; in experiment [3], 97% (inactive); in experiment [4], 72.2% (inactive); in experiment [5], 96.8% (inactive); in experiment [6] (setting [9]) it was 85.5%; in experiment [6] (setting [10]) it was 96.8%. In experiment [2], the Her2 level is 93% (inactive). The differential viability (reversal) in experiment [6] (H69AR cells + 2 uM doxorubicin) was 11.3% (inactive). For the same molecule, the inhibition in experiment [7] was -5.75% (inactive); in experiment [8], -10.3% (inactive).
For the molecule `O=C(C1CCN(c2nnnn2-c2ccccc2)CC1)N1CCN(c2ccccc2)CC1`, the viability in experiment [1] is 106%; in experiment [3], 106% (inactive); in experiment [4], 85.6% (inactive); in experiment [5] it was 79% (inactive); in experiment [6] (setting [9]) it was 77.5%; in experiment [6] (setting [10]), 79%. For the same molecule, the Her2 level in experiment [2] is 87.5% (inactive). In addition, the differential viability (reversal) in experiment [6] (H69AR cells + 2 uM doxorubicin) is 1.51% (inactive). Also, the results for the inhibition in experiment [7] and in experiment [8] were -5.27% (inactive) and 5.08% (inactive), respectively.
For `CCOC(=O)C1CCN(C(=O)c2ccc(Cl)c(Cl)c2)CC1`, the viability in experiment [1] was 75.5%; in experiment [3], 75.5% (inactive); in experiment [4], 94.3% (inactive); in experiment [5], 102% (inactive); in experiment [6] (setting [9]), 96.3%; in experiment [6] (setting [10]), 102%. In addition, the Her2 level in experiment [2] was 105% (inactive). In addition, the differential viability (reversal) in experiment [6] (H69AR cells + 2 uM doxorubicin) was 5.88% (inactive). Further, the inhibition in experiment [7] was 3.65% (inactive); in experiment [8] it was -2.3% (inactive).
`COc1ccc(N2CCN(c3ncnc4c3cnn4-c3ccc(C)cc3C)CC2)cc1`: the viability in experiment [1] is 81%; in experiment [3], 81% (inactive); in experiment [4], 87.1% (inactive); in experiment [5], 66.2% (inactive); in experiment [6] (setting [9]), 19.4%; in experiment [6] (setting [10]) it was 66.2%. For the same molecule, the Her2 level in experiment [2] is 72.5% (inactive). Besides, the differential viability (reversal) in experiment [6] (H69AR cells + 2 uM doxorubicin) was 46.8% (inactive). Moreover, the inhibition in experiment [7] was -1.58% (inactive); in experiment [8], -1.29% (inactive).
For `CCOC(=O)CSc1nnc(Cn2nnc(-c3ccccc3)n2)n1CC`, the viability is 95.5% in experiment [1]; 95.5% (inactive) in experiment [3]; 107% (inactive) in experiment [4]; 90.7% (inactive) in experiment [5]; 92.7% in experiment [6] (setting [9]); 90.7% in experiment [6] (setting [10]). In addition, in experiment [2], the Her2 level was 84% (inactive). In addition, in experiment [6] (H69AR cells + 2 uM doxorubicin), the differential viability (reversal) was -2.04% (inactive). For the same molecule, the inhibition in experiment [7] is -7.2% (inactive); in experiment [8], -3.17% (inactive).
